Tests used:
[1] = Metabolic stability in human plasma assessed as parent compound remaining at 1 uM after 1 hr by HPLC-MS/MS analysis; format: ADME, cell-free; conditions: read-out: Stability
Procedure, shortened: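 The compound was incubated in human plasma for 1 h, and stability was expressed as the percentage of parent compound remaining.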

[2] = Metabolic stability in human liver microsomes assessed as parent compound remaining at 1 uM after 15 mins in presence of NADPH by HPLC-MS/MS analysis; format: ADME, microsome; conditions: read-out: Stability
Procedure, shortened: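 The compound was incubated at 1 µM with human liver microsomes for 15 min, and the percentage of parent compound remaining was measured.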

remaining at 1 h, 1 µM [1]: 85% | remaining at […], 1 µM [2]: 40%
SMILES: Clc1ccc(SCc2n[nH]c(-c3ccc(Cl)cc3)n2)cc1

Source: ChEMBL document CHEMBL4229349, “Challenging clinically unresponsive medullary thyroid cancer: Discovery and pharmacological activity of novel RET inhibitors” (Eur J Med Chem, 2018)
